Experiments:
[1] = molecular target: Testis-specific serine/threonine-protein kinase 1 (Homo sapiens) (UniProt Q9BXA7); experiment: Inhibition of recombinant human TSSK1 at 20 nM using Ulight-RRRSLLE as substrate measured after 60 mins by LANCE method relative to control
[2] = molecular target: Calcium/calmodulin-dependent protein kinase type 1 (Homo sapiens) (UniProt Q14012); experiment: Inhibition of recombinant human CAMK1alpha at 20 nM using CREBtide as substrate measured after 30 mins by LANCE assay relative to control
Calcium/calmodulin-dependent protein kinase type 1 (Homo sapiens), sequence (Q14012 whole entry, looked up): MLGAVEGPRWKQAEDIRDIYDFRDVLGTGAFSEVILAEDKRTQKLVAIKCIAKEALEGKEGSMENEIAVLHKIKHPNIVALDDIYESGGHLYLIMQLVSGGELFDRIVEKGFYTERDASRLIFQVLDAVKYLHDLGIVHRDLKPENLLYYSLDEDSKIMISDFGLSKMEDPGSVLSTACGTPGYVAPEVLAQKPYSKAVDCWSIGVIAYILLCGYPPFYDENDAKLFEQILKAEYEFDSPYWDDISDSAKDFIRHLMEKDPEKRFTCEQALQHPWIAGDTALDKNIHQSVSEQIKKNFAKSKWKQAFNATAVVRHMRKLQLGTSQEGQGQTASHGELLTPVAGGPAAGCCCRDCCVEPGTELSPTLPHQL
Procedure, shortened: (§1)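 Single-concentration screen within an 85-kinase panel run by a contract lab, with each compound tested at 20 nM and 200 nM. Human recombinant enzymes were used. Activity was quantified as phosphorylation of a peptide substrate read by LANCE time-resolved detection, and inhibition was expressed relative to control, using the same format as the JAK assay.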

[3] = molecular target: Cyclin-dependent kinase 6 (Homo sapiens) (UniProt Q00534); experiment: Inhibition of recombinant human CDK6 at 20 nM using Ulight-CFFKNIVTPRTPPPSQGK-amide as substrate measured after 60 mins by LANCE assay relative to control; procedure, shortened: as §1
Cyclin-dependent kinase 6 (Homo sapiens), sequence (Q00534 whole entry): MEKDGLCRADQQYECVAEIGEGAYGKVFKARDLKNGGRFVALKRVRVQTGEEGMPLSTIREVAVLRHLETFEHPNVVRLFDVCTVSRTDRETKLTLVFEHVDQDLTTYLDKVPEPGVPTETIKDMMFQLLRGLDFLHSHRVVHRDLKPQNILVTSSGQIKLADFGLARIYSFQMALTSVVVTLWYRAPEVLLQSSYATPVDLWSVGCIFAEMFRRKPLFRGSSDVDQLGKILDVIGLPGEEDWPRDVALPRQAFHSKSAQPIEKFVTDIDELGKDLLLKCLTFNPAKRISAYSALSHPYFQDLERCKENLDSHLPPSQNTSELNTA

[4] = Half life in rat liver microsomes at 1 uM in presence of NADPH cofactor for phase 1 metabolism and measured upto 60 mins by LC-MS/MS analysis; assay type: ADME, Microsome
Procedure, shortened: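 Liver microsomes (rat or human) incubated with compound at 37 °C, with NADPH for phase I or UDPGA for phase II. Reactions stopped in acetonitrile at set time points, vortexed 5 min, stored at -80 °C. Parent remaining in supernatant measured by LC-MS/MS. t1/2 = -0.693/k, with k the slope of ln fraction remaining versus time.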

Homo sapiens = organism: Homo sapiens; experiment: Inhibition of recombinant human PKA at 20 nM using Ulight-RRRSLLE peptide as substrate measured after 10 mins by LANCE assay relative to control
[5] = molecular target: Vascular endothelial growth factor receptor 3 (Homo sapiens) (UniProt P35916); experiment: Inhibition of recombinant human FLT4 at 20 nM using Ulight-CAGAGAIETDKEYYTVKD as substrate measured after 90 mins by LANCE method relative to control
Vascular endothelial growth factor receptor 3 (Homo sapiens), sequence (P35916 whole entry): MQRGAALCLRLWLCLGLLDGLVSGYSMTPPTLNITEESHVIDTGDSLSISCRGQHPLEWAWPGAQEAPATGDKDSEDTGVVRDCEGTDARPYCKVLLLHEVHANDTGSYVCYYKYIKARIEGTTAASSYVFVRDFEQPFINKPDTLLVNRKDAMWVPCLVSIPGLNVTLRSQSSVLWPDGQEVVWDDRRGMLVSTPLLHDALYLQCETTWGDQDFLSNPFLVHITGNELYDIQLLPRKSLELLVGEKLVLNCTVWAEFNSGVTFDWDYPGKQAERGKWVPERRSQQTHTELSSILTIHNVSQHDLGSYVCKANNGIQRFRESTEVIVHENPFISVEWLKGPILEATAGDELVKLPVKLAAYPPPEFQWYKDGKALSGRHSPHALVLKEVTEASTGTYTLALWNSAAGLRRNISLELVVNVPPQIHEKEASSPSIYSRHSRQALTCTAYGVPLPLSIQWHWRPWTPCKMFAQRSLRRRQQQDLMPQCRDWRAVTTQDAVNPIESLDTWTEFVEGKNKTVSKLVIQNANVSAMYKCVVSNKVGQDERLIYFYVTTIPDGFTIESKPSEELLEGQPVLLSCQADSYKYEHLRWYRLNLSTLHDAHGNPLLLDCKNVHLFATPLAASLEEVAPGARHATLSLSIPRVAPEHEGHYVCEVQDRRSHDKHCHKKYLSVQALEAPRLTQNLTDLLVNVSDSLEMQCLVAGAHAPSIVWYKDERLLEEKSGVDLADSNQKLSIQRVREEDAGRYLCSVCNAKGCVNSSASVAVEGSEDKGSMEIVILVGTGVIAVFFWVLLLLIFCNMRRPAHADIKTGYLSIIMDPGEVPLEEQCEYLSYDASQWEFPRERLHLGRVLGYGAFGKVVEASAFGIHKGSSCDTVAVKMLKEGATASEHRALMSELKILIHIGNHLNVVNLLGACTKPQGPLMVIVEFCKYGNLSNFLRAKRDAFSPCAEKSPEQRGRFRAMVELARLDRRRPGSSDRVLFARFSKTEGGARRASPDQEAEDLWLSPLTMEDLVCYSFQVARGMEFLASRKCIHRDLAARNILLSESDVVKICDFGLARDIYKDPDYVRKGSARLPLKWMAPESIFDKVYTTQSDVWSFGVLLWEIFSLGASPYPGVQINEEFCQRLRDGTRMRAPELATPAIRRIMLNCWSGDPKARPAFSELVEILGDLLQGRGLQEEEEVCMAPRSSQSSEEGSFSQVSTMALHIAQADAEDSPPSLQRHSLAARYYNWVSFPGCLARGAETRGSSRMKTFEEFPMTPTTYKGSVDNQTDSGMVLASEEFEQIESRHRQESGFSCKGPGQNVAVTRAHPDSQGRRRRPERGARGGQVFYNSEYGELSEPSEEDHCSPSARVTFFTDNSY
Procedure, shortened: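 Part of an 85-kinase selectivity panel run by a contract lab. The test compound was screened at 20 nM and 200 nM against human recombinant kinases. Activity was quantified as phosphorylation of a ULight-labelled peptide substrate, read by LANCE detection. Percent inhibition was taken relative to control. The method is the same one used for JAKs.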

[6] = molecular target: Vascular endothelial growth factor receptor 1 (Homo sapiens) (UniProt P17948); experiment: Inhibition of recombinant human FLT1 at 200 nM using Ulight-TK peptide as substrate measured after 15 mins by LANCE method relative to control; procedure, shortened: as §1
Vascular endothelial growth factor receptor 1 (Homo sapiens), sequence (P17948 whole entry): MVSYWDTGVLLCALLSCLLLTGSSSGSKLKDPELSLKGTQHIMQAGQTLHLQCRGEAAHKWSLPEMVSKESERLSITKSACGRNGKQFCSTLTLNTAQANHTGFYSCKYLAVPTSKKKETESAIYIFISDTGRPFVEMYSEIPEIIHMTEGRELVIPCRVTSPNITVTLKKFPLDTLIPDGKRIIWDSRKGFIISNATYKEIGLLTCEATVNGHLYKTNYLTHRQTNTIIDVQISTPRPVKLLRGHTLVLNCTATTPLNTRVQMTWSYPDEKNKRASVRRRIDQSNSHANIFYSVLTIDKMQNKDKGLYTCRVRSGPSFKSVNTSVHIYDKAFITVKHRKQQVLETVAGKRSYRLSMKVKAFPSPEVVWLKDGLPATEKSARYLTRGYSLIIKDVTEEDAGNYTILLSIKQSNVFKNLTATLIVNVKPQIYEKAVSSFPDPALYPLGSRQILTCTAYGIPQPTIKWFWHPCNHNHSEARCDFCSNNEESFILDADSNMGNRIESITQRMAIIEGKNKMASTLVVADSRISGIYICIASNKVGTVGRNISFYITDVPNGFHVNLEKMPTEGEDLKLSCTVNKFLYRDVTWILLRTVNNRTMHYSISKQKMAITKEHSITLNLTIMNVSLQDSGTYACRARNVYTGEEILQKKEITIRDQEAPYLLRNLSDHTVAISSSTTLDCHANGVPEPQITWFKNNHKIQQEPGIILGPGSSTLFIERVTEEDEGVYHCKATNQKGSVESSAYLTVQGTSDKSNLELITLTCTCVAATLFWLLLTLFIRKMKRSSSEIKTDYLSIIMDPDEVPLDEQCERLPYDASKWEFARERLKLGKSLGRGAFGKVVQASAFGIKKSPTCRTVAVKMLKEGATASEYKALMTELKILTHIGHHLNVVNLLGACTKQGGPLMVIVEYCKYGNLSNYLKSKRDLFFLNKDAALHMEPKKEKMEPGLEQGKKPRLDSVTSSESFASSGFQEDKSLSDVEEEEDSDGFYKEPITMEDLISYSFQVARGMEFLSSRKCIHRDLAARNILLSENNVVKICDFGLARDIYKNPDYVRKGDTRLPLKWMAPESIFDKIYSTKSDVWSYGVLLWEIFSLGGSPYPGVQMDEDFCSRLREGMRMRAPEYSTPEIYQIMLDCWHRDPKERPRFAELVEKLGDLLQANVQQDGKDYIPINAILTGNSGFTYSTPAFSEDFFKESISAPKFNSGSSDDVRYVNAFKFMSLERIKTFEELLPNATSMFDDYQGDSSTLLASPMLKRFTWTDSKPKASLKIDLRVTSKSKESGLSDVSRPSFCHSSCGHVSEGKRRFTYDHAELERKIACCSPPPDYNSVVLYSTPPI

Testis-specific serine/threonine-protein kinase 1 (Homo sapiens), sequence (Q9BXA7 whole entry): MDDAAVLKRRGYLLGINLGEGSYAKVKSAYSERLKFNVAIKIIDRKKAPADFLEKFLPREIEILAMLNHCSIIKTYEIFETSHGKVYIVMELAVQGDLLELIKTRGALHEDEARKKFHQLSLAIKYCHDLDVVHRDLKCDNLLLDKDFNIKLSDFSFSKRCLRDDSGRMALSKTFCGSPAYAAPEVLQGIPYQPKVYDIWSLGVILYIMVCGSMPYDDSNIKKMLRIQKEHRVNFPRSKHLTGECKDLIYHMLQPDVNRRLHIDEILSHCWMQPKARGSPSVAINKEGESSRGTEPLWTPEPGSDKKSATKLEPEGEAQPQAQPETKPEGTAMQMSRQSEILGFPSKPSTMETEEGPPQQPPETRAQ

inhibition [1]: -3%
inhibition [2]: 2%
inhibition [3]: 10%
half-life at 1 µM [4]: 14.6 min
inhibition (Homo sapiens): -10%
inhibition [5]: 38%
inhibition [6]: 61%
Compound: O=C(CCCCCn1cc(Nc2ncc(Cl)c(Nc3ccc(Cl)cc3)n2)cn1)NO

From ChEMBL document CHEMBL4346670, “Discovery of Novel Janus Kinase (JAK) and Histone Deacetylase (HDAC) Dual Inhibitors for the Treatment of Hematological Malignancies” (J Med Chem, 2019)
